Source: PubChem BioAssay
Rows were chosen to be rich in hits. Some 10% of all compounds tested hit in one or more screens of this group.
PMI activator – increases human mannose-6-phosphate isomerase activity; P34949; hit rate 0.005% among 190,000; activation factor at 20 µM; purified human PMI, coupled resazurin fluorescence, 20 min; stronger effect = higher value; 1 = vehicle control, 0 substrate-free wells;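 active means activation factor of 2 or more at 20 µM, relative to plate controls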
Target sequence (P34949 whole entry, looked up): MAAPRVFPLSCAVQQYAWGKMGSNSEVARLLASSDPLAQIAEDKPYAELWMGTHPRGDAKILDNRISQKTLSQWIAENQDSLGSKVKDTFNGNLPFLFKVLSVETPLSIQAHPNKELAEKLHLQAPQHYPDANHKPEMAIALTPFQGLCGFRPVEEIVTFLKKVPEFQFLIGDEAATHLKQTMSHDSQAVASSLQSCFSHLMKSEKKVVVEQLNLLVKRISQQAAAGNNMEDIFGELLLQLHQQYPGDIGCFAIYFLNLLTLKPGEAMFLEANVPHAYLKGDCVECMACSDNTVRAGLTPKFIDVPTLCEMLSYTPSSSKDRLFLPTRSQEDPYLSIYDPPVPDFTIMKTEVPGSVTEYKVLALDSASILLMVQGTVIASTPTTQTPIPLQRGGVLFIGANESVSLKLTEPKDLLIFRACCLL
Lmaj promast – inhibitors of Leishmania major promastigote growth; Leishmania major promastigotes, resazurin fluorescence viability; inhibition, % at 10 µM; hit rate 9% among 200,000; in the data active means inhibition above about 50%;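 further: promastigotes grown with compound for 44 hours at 28 °C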
PMI act satM6P – activators of human phosphomannose isomerase at near-saturating mannose 6-phosphate; P34949; coupled PMI enzyme assay, resazurin fluorescence, 20 min; stronger effect = higher value; 1 = untreated enzyme, 0 = substrate-free blank; activation factor at 20 µM; hit rate 0.34% among 190,000; AID 1216;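 active means activation factor of 2 or more at 20 µM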
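Material: human phosphomannose isomerase with PGI, G6PDH, diaphorase coupling enzymes; amount: PMI at 15 ng/mL final; also added: Mannose-6-phosphate 1.0 mM (near-saturating) plus 0.22 mM NADP+; incubation: enzyme reaction with compound 20 min at room temperature; signal: resorufin fluorescence (Ex 544/Em 590 nm) from resazurin via diaphorase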
WT yeast gro inh – growth inhibition of WT yeast, mitochondrial fusion screen; mitochondrial fusion phenotypic screen, WT strain; inhibition, % at 10 µM; hit rate 2.1% among 190,000; AID 1362; in the data active means inhibition above about 58%; tested in S. cerevisiae
Diaph act CS – activates diaphorase or chemically reduces, flagging diaphorase assay artifacts | Diaphorase/resazurin coupled assay, resorufin fluorescence, 16 min; stronger effect = higher value; 1 = vehicle wells, 0 = NADH-free wells | activation factor at 20 µM | hit rate 0.005% among 190,000;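 active means diaphorase activity raised at least twofold by the compound at 20 µM; inactive means activation factor below 2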
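Measured by – red resorufin fluorescence at 544/590 nm excitation/emission · Test system – Clostridium kluyveri diaphorase, purified enzyme · Incubation – reaction time 16 min, room temperature · Buffer or medium – 50 mM HEPES pH 7.4 with 4.542 mM MgCl2, 0.005% Tween 20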
Each line names hits and unclear results; the compound was inactive in the other large screens.

CCc1ccc(C2=CC(c3cc(Br)ccc3F)n3ncnc3N2)cc1 (centres undefined)	WT yeast gro inh 65
O=C1c2cccc(OCC(=O)N3CCCc4ccccc43)c2CCN1Cc1cccnc1	none
COc1cc(NC(=S)NN2CCN(C)CC2)cc(OC)c1	none
CCn1cc(C(=O)Nc2cccc(NC(C)=O)c2)c2cc(OC)c(OC)cc2c1=O	none
Cc1cc(=O)oc2cc(OCC(=O)OCC(=O)N3CCC(C)CC3)ccc12	none
CC1CN(Cc2ccccc2)c2ccccc2NC1=S (centres undefined)	WT yeast gro inh 67
Cc1cc(C(=O)CN2C(=O)NC(c3ccccc3)(c3ccccc3)C2=O)c(C)n1Cc1ccccc1	none
Cc1ccc(C(C(=O)NC(C)(C)C)N(Cc2cccs2)C(=O)c2ccc3c(c2)OCCO3)cc1 (centres undefined)	WT yeast gro inh 71.5
COc1ccc(C(=O)NCC(=O)OCC(=O)Nc2cc([N+](=O)[O-])ccc2F)cc1	none
Cn1c(NC(=O)C[n+]2cc(-c3ccc(Cl)c(Cl)c3)n3c2CCC3)cc(=O)n(C)c1=O	Lmaj promast 87.7
Cc1ccc2cc(C#N)c(NCCNC(=S)NCCCN(C)C)nc2c1C	Lmaj promast 100.5
CC(C)CNC(=O)Cn1c(=O)c2c(ncn2CC(C)C)n(Cc2ccccc2)c1=O	none
O=c1c2ccccc2c(C=NC2CCN(Cc3ccccc3)CC2)c(O)n1Cc1ccc2c(c1)OCO2	Lmaj promast 87.1
CCCCOc1ccc(C(O)(CC)CCN2CCOCC2)cc1 (centres undefined)	Lmaj promast 83.3
O=C(Nc1cccc(F)c1)N(Cc1ccc(Cl)cc1)CC(O)C(F)(F)F (centres undefined)	Lmaj promast 100.6, WT yeast gro inh 70.6
Fc1cccc(Cc2noc(CN3CCC(c4ccncc4)CC3)n2)c1	Lmaj promast 95
CCOc1ccc(OCCOCCOc2ccccc2Cl)cc1	none
O=C(c1cc(Cl)c(=O)n(Cc2ccc(Cl)cc2)c1)N1CCOCC1	none
CCCCNC(=S)Nc1ccccc1F	none
COc1cccc(-c2noc(-c3ccc(Cl)nc3)n2)c1	none
Cc1ccc(N=Nc2c(O)n(CN3CCOCC3)c3ccccc23)cc1	none
O=C(C[n+]1cc(-c2ccc(Cl)cc2)n2c1CCC2)N1c2ccccc2Sc2ccccc21	Lmaj promast 80.8
O=C(NCc1ccco1)c1ccc(CNc2c(N3CCCCC3)c(=O)c2=O)cc1	none
Oc1ccccc1C1CC(c2cccs2)=NC(c2cccc(Br)c2)N1 (centres undefined)	none
Cc1c(O)cc2c(c1O)C(=O)CC(c1ccc(O)cc1)O2 (centres undefined)	none
O=C(Nc1nccs1)c1ccc(N2C(=O)C3CCCCC3C2=O)cc1 (centres undefined)	none
CCN(CC)CCn1c(=S)[nH]c2ccc(Br)cc2c1=O	none
Cc1ccc(S(=O)(=O)Nc2ccc(NC(=O)Nc3cccc(C(F)(F)F)c3)cc2)cc1	Lmaj promast 70.2
O=C1NC(=O)/C(=C\c2ccc(O)cc2O)S1	none
N#CC(c1ccccc1)C1CCN(Cc2ccccc2)CC1 (centres undefined)	Lmaj promast 87.6
O=C(CN1CCN(c2ccc(O)cc2)CC1)Nc1ccc(SC(F)F)cc1	Lmaj promast 56.6
Cc1ccc(-n2c(C3CC3c3ccc(Cl)cc3)n[nH]c2=S)cc1 (centres undefined)	none
C=CCn1c(COc2ccccc2)nnc1SC(C)C(=O)N/N=C/c1cc(Cl)ccc1O (centres undefined)	Lmaj promast 98
CCc1ccccc1N(CC(=O)NCc1ccco1)C(=O)c1snc(C(N)=O)c1N	Lmaj promast 62
Cc1cc(NC(=O)c2sccc2C)n(-c2nc3ccccc3[nH]2)n1	WT yeast gro inh 79
COc1ccccc1NC(=O)COc1ccc(CO)cc1Cl	none
COc1ccc2cnn(-c3ccc(C)cc3)c(=O)c2c1OC	none
COCCn1c(-c2ccc(OC)cc2)cnc1SCC(=O)Nc1cccc2ccccc12	Lmaj promast 77
O=C(Nc1cc(Cl)ccc1O)c1snnc1-c1ccccc1	none
CCOC(=O)N1CCN(C(=O)CN(Cc2ccc(Cl)cc2)S(=O)(=O)c2ccc(C)cc2)CC1	Lmaj promast 93
Cc1ccc2cc(COC(=O)C3CCCO3)c(=O)[nH]c2c1 (centres undefined)	none
Cc1[nH]c2ccccc2c1C(=O)CN1CCN(C/C=C/c2ccccc2)CC1	Lmaj promast 83
Cc1cccc(OCCC(=O)NCC(=O)Nc2cccc(C)c2C)c1	Lmaj promast 60.9
Cc1ccccc1Nc1cc(C(=O)NCc2ccco2)c2ccccc2n1	Lmaj promast 76.4
O=C(COC(=O)CCSc1ccccc1)Nc1cc(F)ccc1F	none
O=C(c1cnc2n(c1=O)CCS2)N1CCN(C(c2ccccc2)c2ccc(Cl)cc2)CC1 (centres undefined)	Lmaj promast 58
COc1ccc2nc(NC(=O)c3ccc(NS(=O)(=O)c4cccs4)cc3)sc2c1	none
COC(=O)c1cccn(CC(=O)c2ccc(Cl)cc2)c1=O	none
COc1ccc(Cn2cc3c(-c4ccc(F)cc4)nnc-3c3cc(OC)c(OC)cc32)cc1	none
CC(C)(C)Nc1c(-c2ccc(O)cc2)nc2ccc(Cl)cn12	none (no result: PMI activator, PMI act satM6P, Diaph act CS)
Cc1ccccc1N=CC=C1OC(C)(C)C(C)(C)O1	none
Cc1ccc2oc(=O)c(/C=C(\O)C(C)(C)C)nc2c1	none
CC(C)(C)C(=O)NC(=S)NCc1ccccc1	none
O=C(Nc1nc(-c2ccccn2)cs1)c1ccc(Cl)s1	Lmaj promast 100
CCCCSC(=S)NC1CCS(=O)(=O)C1 (centres undefined)	Lmaj promast 95.2
O=c1[nH]c(N/N=C/c2ccc(O)cc2)nc2ccccc12	none
CCOc1ccc2nc(Nc3nc(CSc4nnnn4-c4ccccc4)cc(=O)[nH]3)nc(C)c2c1	Lmaj promast 50
CC1=C(C(=O)Nc2cccnc2)C(c2cccnc2)n2nc(-c3cccs3)nc2N1 (centres undefined)	Lmaj promast 84
O=C(C[n+]1cc(-c2ccc(Cl)c(Cl)c2)n2c1CCC2)N1c2ccccc2Sc2ccccc21	Lmaj promast 53.8
O=C(CN1C(=O)COc2ccccc21)N(Cc1cccnc1)Cc1cccc(F)c1	Lmaj promast 95, WT yeast gro inh 77
COc1cccc(N(C(=O)c2cnccn2)C(C(=O)NC2CCCCC2)c2ccc(Cl)cc2)c1 (centres undefined)	none
O=c1[nH]c(CSc2nc3ccccc3[nH]2)nc2c1cnn2-c1ccccc1	Lmaj promast 69
CCOc1cc(/C=N/O)ccc1OCc1ccc(C)cc1	Lmaj promast 60.6
CCN(CC)CCCN=Cc1c(O)n(Cc2ccccc2)c(=O)c2ccccc12	Lmaj promast 99.2
COc1c(C)cc(C(=O)C2CCCN(Cc3cccc4nccnc34)C2)cc1C (centres undefined)	Lmaj promast 99.3
C1=CCC(CN2CCNCC2)CC1 (centres undefined)	none
CCN(CC1COc2ccccc2O1)C(=S)Nc1ccccc1 (centres undefined)	none
CCOc1ccc(S(=O)(=O)Nc2cccc(C)c2)c2cccnc12	none
CCOC(=O)Cn1c(-c2ccccn2)nc2ccccc21	none
Cc1ccc(-c2nnc(-c3ccccc3)c(-c3ccccc3)n2)cc1	WT yeast gro inh 76.3
COc1cc(/C=N/OCC(=O)Nc2cc(C)on2)ccc1OCc1ccccc1	Lmaj promast 64
